Assay results published in ChEMBL document CHEMBL3817782, “Synthesis, Structural Elucidation, and Biological Evaluation of NSC12, an Orally Available Fibroblast Growth Factor (FGF) Ligand Trap for the Treatment of FGF-Dependent Lung Tumors” (J Med Chem, 2016).
Values after ≈ are worked out from the molar mass of the structure shown. Active and inactive are the calls of the source. The rule behind the calls is not given here.

Columns and labels:
[1] = tested on: NCI-H520; experiment: Antiproliferative activity against human NCI-H520 cells incubated for 72 hrs by PI-staining based flow cytometry; assay type: functional, cell-based; conditions: NCI-H520, 72 h
Summary of the method: (§1)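 H520 cells kept in RPMI plus 10% FBS and cultured 72 h with compound in medium plus 1% DMSO final. Viable PI-negative cells counted by flow cytometry, with absolute counts from the analyzer's counting function.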

[2] = target: T1, Fibroblast growth factor 2 (Homo sapiens, UniProt P09038); experiment: Inhibition of human recombinant FGF2 assessed as reduction in HSPG/FGF2/[…] interaction by measuring FGF2 mediated […]-CHO-flg-1A-luc cell to CHO-K1 cell adhesion incubated for 2 hrs by luciferase assay; assay type: cell-based
T1 sequence (P09038 143-288 limits assumed): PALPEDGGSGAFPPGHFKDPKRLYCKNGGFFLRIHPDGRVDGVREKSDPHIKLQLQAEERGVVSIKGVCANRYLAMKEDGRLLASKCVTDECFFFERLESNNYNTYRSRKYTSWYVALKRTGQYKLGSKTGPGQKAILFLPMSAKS
Summary of the method: (§2)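 Wild-type CHO-K1 monolayers fixed in 3% glutaraldehyde for 2 h at 4 °C, quenched with 0.1 M glycine. A745-CHO-flg-1A-luc cells (50 000 cells/cm²) added in serum-free medium plus 10 mM EDTA, with or without 30 ng/mL FGF2, plus increasing compound concentrations in 3% DMSO. Incubated 2 h at 37 °C. Unattached cells washed off; bound-cell luciferase measured. Triplicates.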

[3] = tested on: Lewis lung carcinoma; experiment: Antiangiogenic activity against mouse LLC cells xenografted in C57BL/6 mouse assessed as pale appearance at 7.5 mg/kg administered as oral gavage for 7 days daily; assay type: functional, organism-based
Summary of the method: (§3)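 Eight-week-old C57BL/6 mice given 5 × 10^5 LLC cells sc in the dorsolateral flank in PBS. Dosing started once tumors were palpable: 7.5 mg/kg or vehicle daily by gavage in DMSO/H2O (1:1). Tumors measured in two dimensions, volume taken as (D × d²)/2. At the end, tumors harvested, weighed and photographed. Body weight and clinical signs followed throughout.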

[4] = Antiproliferative activity against mouse LLC cells incubated for 48 hrs by PI-staining based flow cytometry; assay type: functional, cell-based; conditions: Lewis lung carcinoma
Summary of the method: (§4)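 LLC cells kept in DMEM plus 10% heat-inactivated FBS and cultured 48 h with compound in medium plus 1% DMSO final. PI-negative viable cells counted by flow cytometry to give absolute counts.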

[5] = Plasma concentration in C57BL/6 mouse at 7.5 mg/kg administered as single dose measured after 30 mins; assay type: ADME, organism-based
Summary of the method: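 Eight-week-old mice given 7.5 mg/kg orally, with blood drawn 30 min, 2 h and 8 h later. Plasma proteins precipitated with acetonitrile containing internal standard (1:2). Analyte quantified by HPLC–ESI-MS/MS against calibration curves in spiked blank mouse plasma (linear 1–500 nM, LOQ 1 nM). Extraction recovery 90–95%.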

[6] = tested on: Lewis lung carcinoma; experiment: Antitumor activity against mouse LLC cells xenografted in C57BL/6 mouse assessed as tumor growth inhibition at 7.5 mg/kg administered as oral gavage for 7 days daily relative to vehicle-treated control; assay type: functional, organism-based; summary of the method: as §3
[7] = target: T1, Fibroblast growth factor 2; experiment: Inhibition of human recombinant FGF2 assessed as suppression of FGF2-stimulated FGFR1 phosphorylation in mouse LLC cells at 25 uM incubated for 20 mins by Western blot analysis; assay type: cell-based
Summary of the method: (§5)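 LLC cells stimulated with FGF2 (30 ng/mL) with or without compound in medium plus 3% DMSO for 20 min. Cells lysed in RIPA buffer with 1% Triton X-100, 0.2% Brij and 1 mM orthovanadate. Immunoblotted with anti-phospho-FGFR1, with β-actin as loading control.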

[8] = Kinetic solubility in 3% DMSO solution in PBS up to 30 uM stirred for 5 mins by HPLC-MS/MS analysis; assay type: physicochemical; conditions: buffer
Summary of the method: (§6)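 Fresh DMSO stocks diluted into PBS to nominal 100, 44, 29, 16 and 8.9 μM, 3% DMSO final. Stirred 5 min (250 rpm, rt), centrifuged to remove undissolved material. Supernatant diluted 1:100 in MeCN containing internal standard (100 nM) and quantified by HPLC–ESI-MS/MS.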

[9] = Kinetic solubility in 3% DMSO solution in PBS at 44 to 100 uM stirred for 5 mins by HPLC-MS/MS analysis; assay type: physicochemical; conditions: buffer; summary of the method: as §6
[10] = tested on: Mus musculus; experiment: Toxicity in C57BL/6 mouse xenografted with mouse LLC cells assessed as effect on clinical parameters at 7.5 mg/kg administered as oral gavage for 7 days daily; assay type: organism-based; conditions: in vivo, 168 h; summary of the method: as §3
[11] = target: T1, Fibroblast growth factor 2; experiment: Binding affinity to human recombinant FGF2 treated for 4 mins measured after 10 mins by surface plasmon resonance spectroscopic analysis
Summary of the method: (§7)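 Human recombinant FGF2 (20 μg/mL in 10 mM sodium acetate, pH 6.0) coupled to an EDC/NHS-activated CM5 chip, with an ethanolamine-blocked dextran reference cell. Compounds injected at 8–150 μM for 4 min (30 μL/min), then 10 min dissociation. Apparent Kd taken from dose-dependent binding. Samples in PBS with 3% DMSO.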

[12] = Dissociation constant, pKa of the compound in methanol-water mixture at 25 +/- 1 degC by potentiometric pH-metric method; assay type: physicochemical
Summary of the method: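 Potentiometric pH-metric titration in methanol–water mixtures from 40 to 10%. Aqueous pKa extrapolated. Titration curves fitted by nonlinear multiparametric analysis.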

[13] = tested on: Mus musculus; experiment: Toxicity in C57BL/6 mouse xenografted with mouse LLC cells assessed as effect on body weight at 7.5 mg/kg administered as oral gavage for 7 days daily; assay type: organism-based; conditions: in vivo, 168 h; summary of the method: as §3
[14] = Kinetic solubility in DMEM buffer/1% DMSO assessed as recovered drug level at 10 uM after 4 hrs by HPLC-MS/MS analysis; assay type: physicochemical; conditions: DMEM buffer with 1% DMSO; read-out: Drug recovery
Summary of the method: (§8)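 Fresh DMSO stocks added 1:100 to DMEM plus 0.4% FBS, giving nominal 10, 6 or 3 μM and 1% DMSO final. Stirred 4 h (250 rpm, rt), centrifuged, supernatant diluted 1:100 in MeCN with internal standard. Quantified by HPLC–MS/MS.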

[15] = tested on: NCI-H520; experiment: Antiproliferative activity against human NCI-H520 cells at 0.3 to 10 uM incubated for 72 hrs by PI-staining based flow cytometry; assay type: functional, cell-based; summary of the method: as §1
[16] = target: T1, Fibroblast growth factor 2; experiment: Binding affinity to human recombinant FGF2 at 8 to 150 uM treated for 4 mins measured after 10 mins by surface plasmon resonance spectroscopic analysis; summary of the method: as §7
[17] = Kinetic solubility in DMEM buffer/1% DMSO assessed as recovered drug level at 6 uM after 4 hrs by HPLC-MS/MS analysis; assay type: physicochemical; conditions: DMEM buffer with 1% DMSO; read-out: Drug recovery; summary of the method: as §8
[18] = Kinetic solubility in DMEM buffer/1% DMSO assessed as recovered drug level at 3 uM after 4 hrs by HPLC-MS/MS analysis; assay type: physicochemical; conditions: DMEM buffer with 1% DMSO; read-out: Drug recovery; summary of the method: as §8
[19] = tested on: Lewis lung carcinoma; experiment: Antiproliferative activity against mouse LLC cells at 0.3 to 10 uM incubated for 48 hrs by PI-staining based flow cytometry; assay type: functional, cell-based; summary of the method: as §4
[20] = Kinetic solubility in DMEM buffer at 10 uM after 4 hrs in presence of EDTA by HPLC-MS/MS analysis; assay type: physicochemical; conditions: DMEM buffer with EDTA; read-out: Kinetic_solubility
Summary of the method: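 10 μM (nominal) in DMEM plus 0.4% FBS with 2 mM EDTA and 1% DMSO final. Stirred 4 h (250 rpm, rt), then centrifuged. Supernatant diluted 1:100 in MeCN with internal standard and measured by HPLC–MS/MS. Mean of recovered concentration reported with ±.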

[21] = target: T1, Fibroblast growth factor 2; experiment: Inhibition of human recombinant FGF2 assessed as reduction in HSPG/FGF2/[…] interaction by measuring FGF2 mediated […]-CHO-flg-1A-luc cell to CHO-K1 cell adhesion at 100 uM incubated for 2 hrs by luciferase assay; assay type: cell-based; summary of the method: as §2
[22] = target: T1, Fibroblast growth factor 2; experiment: Inhibition of human recombinant FGF2 assessed as suppression of FGFR1 phosphorylation in mouse LLC cells at 100 uM incubated for 20 mins by Western blot analysis; assay type: cell-based; summary of the method: as §5

| Structure (SMILES) | IC50 [1] | IC50 [2] | Activity [3] | IC50 [4] | concentration at 0.5 h [5] | TGI [6] | Kinetic_solubility [8] | Activity [10] | pKa [12] | Activity [13] | solubility kinetic at 4 h, 10 µM [14] | further results |
| --- | --- | --- | --- | --- | --- | --- | --- | --- | --- | --- | --- | --- |
| C[C@]12CC[C@H]3[C@@H](CC=C4C[C@@H](O)CC[C@@]43C)[C@@H]1CC[C@@H]2C(O)CC(O)(C(F)(F)F)C(F)(F)F (some centres undefined) | 4.1 µM | 10 µM | Active | 2 µM | – | – | – | – | – | – | – | – |
| C[C@]12CC[C@H]3[C@@H](CC=C4C[C@@H](O)CC[C@@]43C)[C@@H]1CC[C@@H]2[C@@H](O)CC(O)(C(F)(F)F)C(F)(F)F | 4.1 µM | 10 µM | Active | 2 µM | 316 nM | Active | soluble | Non-toxic | 9.04 | Non-toxic | 10.7 µM (≈ 5.18 µg/mL) | inhibition [7]: Active; Kinetic_solubility [9]: Insoluble; Activity [11]: Dose-dependent effect; Kd [11]: 40 µM |
| C[C@]12CC[C@H]3[C@@H](CC=C4C[C@@H](O)CC[C@@]43C)[C@@H]1CC[C@@H]2[C@H](O)CC(O)(C(F)(F)F)C(F)(F)F | – | – | – | – | 128 nM | inactive | Insoluble | Non-toxic | 9.08 | Non-toxic | 2.1 µM (≈ 1.02 µg/mL) | Activity [15]: inactive; Activity [16]: inactive; solubility kinetic at 4 h, 6 µM [17]: 1.7 µM (≈ 0.824 µg/mL); solubility kinetic at 4 h, 3 µM [18]: 1.4 µM (≈ 0.678 µg/mL); Activity [19]: inactive; solubility kinetic at 4 h, 10 µM [20]: 1.73 µM; inhibition [21]: inactive; inhibition [22]: inactive |
